Where two headings read alike, the source gives them in different places. Marks after values point to notes of the source that are not given here. One block for each molecule: values may come before it.
What was measured:
ENT2 [1] = target: T1, ENT2 (Homo sapiens, UniProt Q14542); assay: Inhibition of [3H]2-chloroadenosine uptake in ENT1KO cells; assay type: cell-based
T1 sequence (Q14542 1-456): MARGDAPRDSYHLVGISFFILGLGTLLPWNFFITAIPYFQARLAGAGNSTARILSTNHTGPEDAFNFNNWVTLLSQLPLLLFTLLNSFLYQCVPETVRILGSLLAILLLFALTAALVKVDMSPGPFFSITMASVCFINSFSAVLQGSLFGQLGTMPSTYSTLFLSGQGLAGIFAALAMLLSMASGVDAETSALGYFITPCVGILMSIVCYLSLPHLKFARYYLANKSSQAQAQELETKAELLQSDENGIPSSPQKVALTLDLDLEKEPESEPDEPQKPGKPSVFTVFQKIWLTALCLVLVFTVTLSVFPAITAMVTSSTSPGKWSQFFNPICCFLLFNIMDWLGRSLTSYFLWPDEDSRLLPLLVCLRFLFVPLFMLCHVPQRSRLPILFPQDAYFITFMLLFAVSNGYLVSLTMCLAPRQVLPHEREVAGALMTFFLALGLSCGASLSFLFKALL

ENT1 [2] = target: T2, ENT1 (Homo sapiens, UniProt Q99808); assay: Inhibition of [3H]2-chloroadenosine uptake in ENT2KO cells; assay type: cell-based; conditions: comparison of ENT2KO cells (ENT1) with ENT1KO cells (ENT2)
T2 sequence (Q99808 1-456): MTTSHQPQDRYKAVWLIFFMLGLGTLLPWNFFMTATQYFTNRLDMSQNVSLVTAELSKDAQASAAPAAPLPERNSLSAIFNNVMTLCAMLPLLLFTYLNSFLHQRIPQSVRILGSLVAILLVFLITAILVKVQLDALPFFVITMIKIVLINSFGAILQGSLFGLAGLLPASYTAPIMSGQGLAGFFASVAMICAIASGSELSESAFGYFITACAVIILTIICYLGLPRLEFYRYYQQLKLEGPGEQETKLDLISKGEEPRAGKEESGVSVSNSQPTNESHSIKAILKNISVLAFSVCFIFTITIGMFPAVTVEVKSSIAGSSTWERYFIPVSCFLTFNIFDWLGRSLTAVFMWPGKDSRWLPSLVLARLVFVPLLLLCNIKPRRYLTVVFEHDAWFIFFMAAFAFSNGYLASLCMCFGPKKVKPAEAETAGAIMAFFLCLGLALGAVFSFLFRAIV

ENT1KO cells = assay: MTT cell viability, ENT1KO; assay type: cell-based, human; conditions: 48 h; for % resistant: ENT1KO, plateau of biphasic curve fit; for EC50: Homo sapiens
Method in brief: (§1)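 Cells seeded at 1.1 × 10^5/well in complete medium; 1 h later, medium with a range of test compound concentrations added for 48 h at 37 °C, 5% CO2. Vehicle is DMSO-only medium (100%), and compound medium without cells is background (0%). MTT 1 mg/mL in Dulbecco's PBS for 90 min; formazan dissolved in DMSO, A570. Biphasic curves fitted to a 2-site model: plateau gives % resistant, with a LogEC50 per phase. n = 5.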

ENT2KO cells = assay: MTT cell viability, ENT2KO; assay type: cell-based, human; conditions: 48 h; for % resistant: plateau of biphasic curve fit
Method in brief: as §1

HEK293 cells = assay: MTT cell viability, HEK293; assay type: cell-based, human; conditions: for % resistant: plateau of biphasic curve fit, mean ± SEM; for concentration required to impact the remaining (resistant) cells: biphasic viability profile
Method in brief: as §1

E1E2KO cells = assay: MTT cell viability, E1E2KO; assay type: cell-based, human; conditions: 48 h; for % resistant: E1E2KO, plateau of biphasic curve fit; for EC50: Homo sapiens
Method in brief: as §1

ENT1 and ENT2 = assay type: cell-based, human; conditions: HEK293 cells; 10 μM substrate, 15 s uptake; printed as logIC50 (negative)
ENT2 [3] = target: T1, ENT2; assay: [3H]2-chloroadenosine transport kinetics, ENT2-mediated uptake; assay type: cell-based
Method in brief: (§2)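 Trypsin/EDTA-detached cells were suspended in sodium-free N-methylglucamine buffer, pH 7.4, with 0.1% DMSO, 100 nM NBMPR or 5 mM adenosine, 15 min at room temperature. Uptake of varied [3H]2-chloroadenosine ran 10 s and was stopped by spinning through silicone:mineral oil; NaOH-digested pellets were scintillation-counted. Cell volume came from [3H]-water. ENT2 = NBMPR minus adenosine condition; ENT1 = mediated minus ENT2. Michaelis-Menten Km/Vmax; 5 experiments, duplicate.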

ENT1 [4] = target: T2, ENT1; assay: [3H]2-chloroadenosine transport kinetics, ENT1-mediated uptake; assay type: cell-based; conditions: for Vmax of ENT1-mediated uptake: 10 s uptake
Method in brief: as §2

[5] = read-out: LogEC50-1 (converted)
[6] = read-out: LogEC50-2 (converted)

IC50 (ENT2 [1]): 6.31 µM
Structure (SMILES): COc1cc(C(=O)OCCCN2CCCN(CCCOC(=O)c3cc(OC)c(OC)c(OC)c3)CC2)cc(OC)c1OC [Dilazep, dilazep]

Structure (SMILES): Nc1nc2c(ncn2[C@@H]2O[C@H](CO)[C@@H](O)[C@H]2O)c(=O)[nH]1 [Guanosine, guanosine]
relative affinity for ENT1 versus ENT2 (ENT1 [2]): significantly higher affinity for ENT1 over ENT2

Structure (SMILES): Nc1ccn([C@@H]2O[C@H](CO)[C@@H](O)[C@@H]2O)c(=O)n1 [Cytarabine, cytarabine]
% resistant (ENT1KO cells): 37 ± 3 ^b %
EC50 (ENT1KO cells; [5]): 2.34 µM
EC50 (ENT1KO cells; [6]): 4570 µM
sensitivity of ENT2KO cells to the drug (ENT2KO cells): almost completely resistant
% resistant (ENT2KO cells): Monophasic
% resistant (HEK293 cells; 48 h, n = 5): 51 ± 2%
concentration required to impact the remaining (resistant) cells (HEK293 cells): > 300 µM
% resistant (E1E2KO cells): Monophasic
EC50 (E1E2KO cells; [6]): 11200 µM

Ki (ENT2 [1]): 60 ± 24 µM
Structure (SMILES): Nc1ncnc2c1ncn2[C@@H]1O[C@H](CO)[C@@H](O)[C@@H]1O [Vidarabine]

Structure (SMILES): Nc1nc(Cl)nc2c1ncn2[C@H]1C[C@H](O)[C@@H](CO)O1 [Cladribine, cladribine]
% resistant (ENT1KO cells): Monophasic
EC50 (ENT1KO cells; [5]): 3.98 µM
LogEC50-1 (ENT2KO cells; high affinity phase, given as logEC50 (negative)): −4.51 ± 0.07 ^b
% resistant (ENT2KO cells): Monophasic
LogEC50-1 (HEK293 cells; 48 h, high affinity phase, given as logEC50 (negative)): −5.11 ± 0.07
% resistant (HEK293 cells; 48 h, n = 5): Monophasic
% resistant (E1E2KO cells): Monophasic
EC50 (E1E2KO cells; [5]): 16.6 µM

IC50 (ENT2 [1]): 0.501 µM
Structure (SMILES): OCCN(CCO)c1nc(N2CCCCC2)c2nc(N(CCO)CCO)nc(N3CCCCC3)c2n1 [DY, Dipyridamole]
logIC50, monophasic inhibition of [3H]2-chloroadenosine uptake (ENT1 and ENT2): −6.6 ±.01 M

concentration required to obtain any inhibition of [3H]2-chloroadenosine uptake (ENT2 [1]; ENT1KO cells): > 1 µM
logIC50, inhibition of [3H]2-chloroadenosine uptake (ENT2 [1]; ENT1KO cells, 10 μM substrate, 15 s uptake, printed as logIC50 (negative)): ~−5.5 ± 0.1 M
Structure (SMILES): O=[N+]([O-])c1ccc(CSc2ncnc3c2ncn3[C@@H]2O[C@H](CO)[C@@H](O)[C@H]2O)cc1 [NBMPR, nitrobenzylmercaptopurine riboside (nitrobenzylthioinosine)]

Ki (ENT2 [1]): 75 ± 49 µM
Structure (SMILES): Nc1nc(Cl)nc2c1ncn2[C@@H]1O[C@H](CO)[C@@H](O)[C@@H]1F [Clofarabine, clofarabine]
% resistant (ENT1KO cells): 6 ± 2 ^b %
EC50 (ENT1KO cells; [5]): 0.174 µM
sensitivity of ENT2KO cells to the drug (ENT2KO cells): almost completely resistant
% resistant (ENT2KO cells): 70 ± 3 ^b %
% resistant (HEK293 cells; 48 h, n = 5): 21 ± 2%
% resistant (HEK293 cells; 48 h, n = 5, listed as clofarabine): approximately 20%
concentration required to impact the remaining (resistant) cells (HEK293 cells): > 300 µM
% resistant (E1E2KO cells): Monophasic
EC50 (E1E2KO cells; [5]): 138 µM

Structure (SMILES): Nc1nc2nc[nH]c2c(=S)[nH]1 [6-thioguanine]
% resistant (ENT1KO cells): 10 ± 3%
EC50 (ENT1KO cells; [5]): 1.7 µM
% resistant (ENT2KO cells): 25 ± 5%
concentration required to impact the remaining (resistant) cells (HEK293 cells): > 300 µM
% resistant (E1E2KO cells): Monophasic
EC50 (E1E2KO cells; [5]): 77.6 µM

ENT2-mediated uptake (ENT2 [3]; E1E2KO cells): no ENT1-mediated or ENT2-mediated uptake
ENT2-mediated uptake (ENT2 [3]; ENT2KO cells): no detectable ENT2-mediated uptake
ENT1-mediated uptake (ENT1 [4]; E1E2KO cells): no ENT1-mediated or ENT2-mediated uptake
Vmax of ENT1-mediated uptake (ENT1 [4]; ENT2KO cells): 4.8 ± 0.6 pmol/μL per second
Vmax of ENT1-mediated uptake (ENT1 [4]; HEK293 cells): 3.2 ± 0.3 pmol/μL per second
Structure (SMILES): [3H]c1nc2c(N)nc(Cl)nc2n1[C@@H]1O[C@H](CO)[C@@H](O)[C@H]1O [[^3H]2-chloroadenosine, [8-^3H]2-Chloroadenosine]

Structure (SMILES): O=c1[nH]cc(F)c(=O)[nH]1 [5-fluorouracil]
% resistant (ENT1KO cells): Monophasic
EC50 (ENT1KO cells; [5]): 8.51 µM
% resistant (ENT2KO cells): Monophasic
% resistant (HEK293 cells; 48 h, n = 5): Monophasic
% resistant (E1E2KO cells): 48 ± 10%
EC50 (E1E2KO cells; [5]): 7.76 µM
EC50 (E1E2KO cells; [6]): 1070 µM

Structure (SMILES): Nc1ccn([C@@H]2O[C@H](CO)[C@@H](O)C2(F)F)c(=O)n1 [Gemcitabine, gemcitabine]
% resistant (ENT1KO cells): 14 ± 2 ^b %
EC50 (ENT1KO cells; [5]): 0.0427 µM
EC50 (ENT1KO cells; [6]): 468 µM
sensitivity of ENT2KO cells to the drug (ENT2KO cells): almost completely resistant
% resistant (ENT2KO cells): 76 ± 3 ^b %
% resistant (HEK293 cells; 48 h, n = 5): 33 ± 4%
concentration required to impact the remaining (resistant) cells (HEK293 cells): > 300 µM
% resistant (E1E2KO cells): Monophasic
EC50 (E1E2KO cells; [6]): 1820 µM

Structure (SMILES): Sc1ncnc2nc[nH]c12 [6-mercaptopurine]
% resistant (ENT1KO cells): 66 ± 4 ^b %
EC50 (ENT1KO cells; [5]): 2.95 µM
% resistant (ENT2KO cells): 41 ± 3%
concentration required to impact the remaining (resistant) cells (HEK293 cells): > 300 µM
% resistant (E1E2KO cells): 70 ± 4 ^b %
EC50 (E1E2KO cells; [5]): 26.3 µM

Source: publication PMC12799549 (Drug Metabolism and Disposition, 2025)
